How the values were obtained:
[1] = target: T1, beta-catenin-B-cell lymphoma 9 protein complex (Homo sapiens, UniProt P35222); test: Inhibition of protein interaction between beta-catenin (unknown origin)/BCL9 (unknown origin) by Alpha-screen competitive inhibition assay; type: protein-complex assay
T1 sequence (P35222 whole entry): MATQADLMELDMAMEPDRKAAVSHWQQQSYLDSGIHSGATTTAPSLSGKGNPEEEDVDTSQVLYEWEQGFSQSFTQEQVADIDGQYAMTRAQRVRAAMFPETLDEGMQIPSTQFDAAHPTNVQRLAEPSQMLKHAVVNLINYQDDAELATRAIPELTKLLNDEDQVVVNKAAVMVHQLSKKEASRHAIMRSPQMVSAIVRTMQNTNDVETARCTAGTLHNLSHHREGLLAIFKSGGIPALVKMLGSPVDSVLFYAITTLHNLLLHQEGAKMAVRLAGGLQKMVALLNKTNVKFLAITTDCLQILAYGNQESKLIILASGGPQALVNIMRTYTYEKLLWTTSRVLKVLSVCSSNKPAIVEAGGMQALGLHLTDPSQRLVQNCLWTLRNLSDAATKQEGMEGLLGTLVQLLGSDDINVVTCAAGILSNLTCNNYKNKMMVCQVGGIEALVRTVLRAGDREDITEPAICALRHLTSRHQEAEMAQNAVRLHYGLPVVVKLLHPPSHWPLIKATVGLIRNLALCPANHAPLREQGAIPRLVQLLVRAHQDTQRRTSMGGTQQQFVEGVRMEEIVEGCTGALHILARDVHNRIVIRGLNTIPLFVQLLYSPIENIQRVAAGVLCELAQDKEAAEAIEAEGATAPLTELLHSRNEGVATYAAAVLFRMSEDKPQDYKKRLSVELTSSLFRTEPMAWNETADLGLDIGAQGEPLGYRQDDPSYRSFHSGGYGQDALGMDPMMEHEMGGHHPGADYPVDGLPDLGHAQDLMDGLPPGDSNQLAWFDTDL
T1 sequence (O00512 whole entry): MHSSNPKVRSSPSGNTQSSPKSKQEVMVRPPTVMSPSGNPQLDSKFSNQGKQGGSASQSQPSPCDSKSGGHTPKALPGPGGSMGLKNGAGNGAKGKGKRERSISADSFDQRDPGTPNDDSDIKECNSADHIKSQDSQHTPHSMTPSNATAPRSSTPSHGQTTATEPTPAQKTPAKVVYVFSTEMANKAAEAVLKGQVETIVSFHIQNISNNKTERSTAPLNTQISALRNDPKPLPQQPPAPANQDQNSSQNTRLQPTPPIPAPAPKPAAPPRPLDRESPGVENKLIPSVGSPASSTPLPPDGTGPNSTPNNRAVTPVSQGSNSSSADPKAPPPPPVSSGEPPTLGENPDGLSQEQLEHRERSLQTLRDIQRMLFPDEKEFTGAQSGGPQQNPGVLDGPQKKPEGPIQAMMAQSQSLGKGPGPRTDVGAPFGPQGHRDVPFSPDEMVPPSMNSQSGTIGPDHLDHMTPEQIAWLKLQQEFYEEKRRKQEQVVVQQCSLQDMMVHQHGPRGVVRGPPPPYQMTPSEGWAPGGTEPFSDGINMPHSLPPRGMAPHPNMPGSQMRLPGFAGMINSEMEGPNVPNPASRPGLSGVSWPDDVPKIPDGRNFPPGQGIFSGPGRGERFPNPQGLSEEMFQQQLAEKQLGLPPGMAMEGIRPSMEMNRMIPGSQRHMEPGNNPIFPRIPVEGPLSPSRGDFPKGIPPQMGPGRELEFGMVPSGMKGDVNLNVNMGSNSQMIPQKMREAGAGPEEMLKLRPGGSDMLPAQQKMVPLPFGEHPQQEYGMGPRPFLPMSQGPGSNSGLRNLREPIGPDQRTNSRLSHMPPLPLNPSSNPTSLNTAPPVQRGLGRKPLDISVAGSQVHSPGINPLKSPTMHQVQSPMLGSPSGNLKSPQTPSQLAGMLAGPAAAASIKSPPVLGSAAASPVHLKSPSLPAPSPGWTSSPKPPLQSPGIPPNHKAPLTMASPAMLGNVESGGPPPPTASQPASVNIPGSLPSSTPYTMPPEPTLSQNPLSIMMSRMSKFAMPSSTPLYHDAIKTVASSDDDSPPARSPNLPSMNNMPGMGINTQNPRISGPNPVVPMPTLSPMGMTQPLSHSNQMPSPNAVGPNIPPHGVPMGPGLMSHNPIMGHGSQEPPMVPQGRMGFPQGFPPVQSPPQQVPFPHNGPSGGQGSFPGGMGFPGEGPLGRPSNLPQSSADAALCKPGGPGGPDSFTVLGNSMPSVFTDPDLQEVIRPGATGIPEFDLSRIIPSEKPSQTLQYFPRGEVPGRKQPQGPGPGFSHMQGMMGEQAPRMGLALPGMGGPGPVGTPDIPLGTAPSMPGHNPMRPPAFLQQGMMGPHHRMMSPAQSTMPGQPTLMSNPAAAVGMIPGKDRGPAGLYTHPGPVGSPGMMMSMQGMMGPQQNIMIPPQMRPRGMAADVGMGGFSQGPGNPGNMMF
Outline: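 Purified His6-tagged full-length β-catenin (40 nM) preincubated with biotinylated BCL9 (5 nM) for 30 min at 4 °C. Inhibitor dilutions then added, 1 h at 4 °C, followed by donor and acceptor beads (10 μg/mL final) for 1 h at 4 °C. IC50 obtained by nonlinear least-squares fit and converted to Ki by the Nikolovska-Coleska method. Triplicate, mean ± SD.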

SW480 = test: Cytotoxic activity in human SW480 cells at 800 uM incubated for 4 hrs by LDH release assay; type: cell-based; details: sw480, 4 h
Outline: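 SW480 cells were seeded at 2 × 10^4 cells/well and kept overnight at 37 °C. They were then exposed to a range of inhibitor concentrations for 4 h. LDH in the culture supernatant was measured with a diagnostic kit by absorbance at 490 nm. Percent cytotoxicity was calculated from experimental release against maximum release, with background subtracted. Run in triplicate.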

[2] = Inhibition of protein interaction between C-terminal 6x-histidine tagged full-length beta-catenin (1 to 781 residues) (unknown origin)/N-terminal biotinylated human E-cadherin (824 to 877 residues) incubated for 1 hr by Alpha-screen competitive inhibition assay
Outline: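 Full-length β-catenin (residues 1–781) with a C-terminal His6 tag was expressed in E. coli BL21(DE3) after IPTG induction at 20 °C. It was purified by Ni-NTA, anion-exchange and size-exclusion chromatography. For the assay, 40 nM β-catenin was preincubated for 30 min at 4 °C with 5 nM biotinylated BCL9 or 10 nM biotinylated E-cadherin. Inhibitor was then added for 1 h at 4 °C, followed by 10 μg/mL donor and acceptor beads for 1 h at 4 °C. IC50 was obtained by nonlinear fit and converted to Ki by the Nikolovska-Coleska method. Triplicate, mean ± SD.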

SMILES	Ki [1] [µM]	Activity (SW480)	Ki [2] [µM]
Cl.Cl.O=C(Nc1ccc(O[C@H]2CCNC2)c(-c2ccc(F)cc2)c1)c1ccc(O[C@H]2CCNC2)c(-c2ccc(F)c(F)c2)c1	2.1	–	–
Cl.Cl.O=C(Nc1ccc(O[C@@H]2CCNC2)c(-c2cccc(-c3nn[nH]n3)c2)c1)c1ccc(O[C@H]2CCNC2)c(-c2ccc(F)c(F)c2)c1	–	Non-Toxic	> 915
